The source made the active and inactive calls. The rule behind the calls is not given here.
Assays:
[1] = system: Trypanosoma brucei; test: Antitrypanosomal activity against Trypanosoma brucei 427 bloodstream forms assessed as inhibition of parasite growth incubated for 48 hrs by hemocytometry; type: functional, organism-based
[2] = system: Trypanosoma brucei; test: Antitrypanosomal activity against Trypanosoma brucei relative to rimantadine; type: functional
[3] = system: Trypanosoma brucei; test: Antitrypanosomal activity against Trypanosoma brucei relative to amantadine; type: functional
[4] = Selectivity index, ratio of IC50 for rat L6 cells to IC50 for Trypanosoma brucei bloodstream forms; type: toxicity, cell-based; settings: read-out: Ratio IC50
[5] = system: L6; test: Cytotoxicity against rat L6 cells after 6 days using alamar blue staining based fluorescence assay; type: cell-based; settings: L6, 144 h
In short: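 Rat skeletal muscle L6 cells seeded at 1 × 10⁴ ml⁻¹ in medium containing graded compound concentrations and held 6 days at 37 °C. Alamar Blue then added, with fluorescence read after a further 8 h.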

[6] = system: Trypanosoma cruzi; test: Antitrypanosomal activity against Trypanosoma cruzi CL Brener clone epimastigotes assessed as inhibition of parasite growth incubated for 5 days by hemocytometry; settings: 120 h
[7] = system: Trypanosoma brucei; test: Antitrypanosomal activity against Trypanosoma brucei bloodstream form assessed as inhibition parasite growth
[8] = system: Trypanosoma brucei; test: Antitrypanosomal activity against Trypanosoma brucei bloodstream forms assessed as inhibition parasite growth at 5 ug/ml; type: functional

Row | Structure (SMILES) | IC50 ([1]; Trypanosoma brucei, 427, 48 h) | IC90 ([1]; Trypanosoma brucei, 427, 48 h) | IC50 [1] | IC90 [1] | further results
1 | O=C1ON=C2C3CC4CC(C3)CC12C4 | – | – | – | – | Ratio IC50 [2]: 3; Ratio IC50 [3]: 45
2 | O=C(CN1C(=O)CNC2(C1=O)C1CC3CC(C1)CC2C3)NO (stereo unspecified) [listing 1 of 2 here] | 0.09 µM | 0.155 µM | – | – | selectivity ratio [4]: > 3600; IC50 [5]: > 325 µM; IC50 [6]: 5.51 µM; IC90 [6]: 11.1 µM
3 | O=C(CN1C(=O)[C@H](Cc2ccccc2)NC2(C1=O)C1CC3CC(C1)CC2C3)NO (stereo partly specified) [listing 1 of 2 here] | – | – | 0.0068 µM | 0.0115 µM | selectivity ratio [4]: 1500; IC50 [7]: 0.332 µM; IC50 [5]: 10.4 µM; IC50 [6]: 0.21 µM; IC90 [6]: 0.36 µM
4 | O=C(CN1C(=O)[C@@H](Cc2ccccc2)NC2(C1=O)C1CC3CC(C1)CC2C3)NO (stereo partly specified) [listing 1 of 2 here] | – | – | – | 0.014 µM | –
5 | CN1CC(=O)N(CC(=O)NO)C(=O)C12C1CC3CC(C1)CC2C3 (stereo unspecified) [listing 1 of 2 here] | 0.193 µM | 0.328 µM | – | – | selectivity ratio [4]: 210; IC50 [5]: 40.4 µM; IC50 [6]: 3.62 µM; IC90 [6]: 5.99 µM
6 | O=C(CN1C(=O)CNC2(C1=O)C1CC3CC(C1)CC2C3)NO (stereo unspecified) [listing 2 of 2 here] | – | – | 0.079 µM | 0.148 µM | –
7 | O=C(CN1C(=O)[C@@H](Cc2ccccc2)NC2(C1=O)C1CC3CC(C1)CC2C3)NO (stereo partly specified) [listing 2 of 2 here] | 0.0091 µM | – | – | – | selectivity ratio [4]: 1300; IC50 [7]: 0.106 µM; IC50 [5]: 11.6 µM
8 | O=C(CN1C(=O)C(Cc2ccccc2)NC2(C1=O)C1CC3CC(C1)CC2C3)NO (racemic; form 2) | – | – | 0.018 µM | 0.024 µM | –
9 | O=C(CN1C(=O)[C@H](Cc2ccccc2)NC2(C1=O)C1CC3CC(C1)CC2C3)NO (stereo partly specified) [listing 2 of 2 here] | – | – | 0.042 µM | 0.08 µM | –
10 | O=C1CNC2(C(=O)N1)C1CC3CC(C1)CC2C3 (stereo unspecified) | – | – | – | – | growth inhibition (GI) [8]: inactive
11 | O=C(CN1C(=O)C(Cc2ccccc2)NC2(C1=O)C1CC3CC(C1)CC2C3)NO (racemic; form 1) | 0.017 µM | 0.026 µM | – | – | selectivity ratio [4]: 1400; IC50 [7]: 0.285 µM; IC50 [5]: 23.7 µM
12 | C[C@@H]1NC2(C(=O)N(CC(=O)NO)C1=O)C1CC3CC(C1)CC2C3 (stereo partly specified) [listing 1 of 2 here] | – | – | 0.134 µM | 0.276 µM | –
13 | CN1CC(=O)N(CC(=O)NO)C(=O)C12C1CC3CC(C1)CC2C3 (stereo unspecified) [listing 2 of 2 here] | – | – | 0.34 µM | 0.622 µM | –
14 | CN1CC(=O)NC(=O)C12C1CC3CC(C1)CC2C3 (stereo unspecified) | – | – | – | – | inhibition of growth at 5 µg/mL ([8]; read-out: GI): 40%

Further lines, with some results ahead:

Row | IC50 ([1]; Trypanosoma brucei, 427, 48 h) | IC90 ([1]; Trypanosoma brucei, 427, 48 h) | IC50 [1] | IC90 [1] | Structure (SMILES) | further results
15 | 0.158 µM | 0.3 µM | – | – | CN1CC(=O)N(CC(=O)NO)C(=O)C12CCCCCCC2 [listing 1 of 2 here] | –
16 | 0.3 µM | 0.635 µM | – | – | O=C(CN1C(=O)CNC2(CCCCCCC2)C1=O)NO [listing 1 of 2 here] | –
17 | – | – | 0.311 µM | 0.717 µM | CN1CC(=O)N(CC(=O)NO)C(=O)C12CCCCCC2 [listing 1 of 2 here] | –
18 | – | – | 0.134 µM | 0.259 µM | C[C@@H]1NC2(CCCCCCC2)C(=O)N(CC(=O)NO)C1=O [listing 1 of 2 here] | –
19 | 0.029 µM | 0.039 µM | – | – | O=C(CN1C(=O)[C@H](Cc2ccccc2)NC2(CCCCCCC2)C1=O)NO [listing 1 of 2 here] | selectivity ratio [4]: 3200; IC50 [5]: 93.8 µM
20 | – | – | 0.266 µM | 0.495 µM | O=C(CN1C(=O)CNC2(CCCCCCC2)C1=O)NO [listing 2 of 2 here] | –
21 | – | – | 0.162 µM | 0.327 µM | CN1CC(=O)N(CC(=O)NO)C(=O)C12CCCCCCC2 [listing 2 of 2 here] | –
22 | – | – | 1.15 µM | 1.71 µM | O=C(CN1C(=O)CNC2(CCCCCC2)C1=O)NO [listing 1 of 2 here] | –
23 | – | – | 0.025 µM | 0.035 µM | O=C(CN1C(=O)[C@H](Cc2ccccc2)NC2(CCCCCCC2)C1=O)NO [listing 2 of 2 here] | –
24 | 1.87 µM | 2.53 µM | – | – | O=C(CN1C(=O)CNC2(CCCCCC2)C1=O)NO [listing 2 of 2 here] | –
25 | 0.285 µM | 0.673 µM | – | – | CN1CC(=O)N(CC(=O)NO)C(=O)C12CCCCCC2 [listing 2 of 2 here] | –
26 | – | – | 0.405 µM | 0.909 µM | C[C@@H]1NC2(C(=O)N(CC(=O)NO)C1=O)C1CC3CC(C1)CC2C3 (stereo partly specified) [listing 2 of 2 here] | –
27 | 0.125 µM | 0.27 µM | – | – | C[C@@H]1NC2(CCCCCCC2)C(=O)N(CC(=O)NO)C1=O [listing 2 of 2 here] | –
